Experimental data published in ChEMBL document CHEMBL1146275, “5-HT2C antagonists based on fused heterotricyclic templates: design, synthesis and biological evaluation” (Bioorg Med Chem Lett, 2007).
Activity calls are given as the source filed them. The calls are words filed in the database; no cut-off is given here.

Assays:
[1] = biological target: T1, 5-hydroxytryptamine receptor 2C (Homo sapiens) (UniProt P28335); experiment: Antagonist activity at human 5HT2C receptor expressed in HEK293 cells by measuring intracellular calcium mobilization; format: functional, cell-based
T1 sequence (whole entry): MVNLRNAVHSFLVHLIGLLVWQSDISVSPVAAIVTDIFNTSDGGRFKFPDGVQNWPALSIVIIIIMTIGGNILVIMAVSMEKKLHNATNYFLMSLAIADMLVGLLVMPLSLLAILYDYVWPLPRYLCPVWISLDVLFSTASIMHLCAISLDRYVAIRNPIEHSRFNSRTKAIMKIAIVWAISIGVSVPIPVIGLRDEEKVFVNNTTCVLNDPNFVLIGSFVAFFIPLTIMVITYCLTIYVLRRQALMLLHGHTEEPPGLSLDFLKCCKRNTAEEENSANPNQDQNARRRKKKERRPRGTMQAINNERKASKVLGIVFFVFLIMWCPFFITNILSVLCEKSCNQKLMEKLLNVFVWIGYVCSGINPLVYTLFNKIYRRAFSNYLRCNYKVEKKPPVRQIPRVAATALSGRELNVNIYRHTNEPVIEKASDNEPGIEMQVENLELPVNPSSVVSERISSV
Summary of the method: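 Antagonism measured as blockade of the 5-HT-evoked response at the human receptor, with affinity expressed as pKb.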

[2] = biological target: T2, 5-hydroxytryptamine receptor 2B (Homo sapiens, UniProt P41595); experiment: Agonist activity at human 5HT2B receptor expressed in HEK293 cells by measuring intracellular calcium mobilization upto 10 uM; format: functional, cell-based
T2 sequence (P41595 whole entry): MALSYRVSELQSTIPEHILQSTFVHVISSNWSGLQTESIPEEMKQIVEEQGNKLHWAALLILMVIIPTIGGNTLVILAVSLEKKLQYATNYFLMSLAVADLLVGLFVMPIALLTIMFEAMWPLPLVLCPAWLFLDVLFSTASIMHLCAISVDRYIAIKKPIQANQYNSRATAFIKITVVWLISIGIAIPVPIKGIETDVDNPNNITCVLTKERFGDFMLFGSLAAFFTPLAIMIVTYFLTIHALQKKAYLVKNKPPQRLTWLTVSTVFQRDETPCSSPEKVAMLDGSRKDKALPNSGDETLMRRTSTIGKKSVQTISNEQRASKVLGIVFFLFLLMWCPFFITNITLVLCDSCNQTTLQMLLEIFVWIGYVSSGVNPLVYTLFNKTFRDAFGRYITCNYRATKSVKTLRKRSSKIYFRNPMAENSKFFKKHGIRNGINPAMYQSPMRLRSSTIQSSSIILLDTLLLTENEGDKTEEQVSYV

[3] = biological target: T3, 5-hydroxytryptamine receptor 2A (Homo sapiens, UniProt P28223); experiment: Displacement of [3H]ketanserin from human 5HT2A receptor expressed in HEK293 cells; format: cell-based
T3 sequence (P28223 whole entry): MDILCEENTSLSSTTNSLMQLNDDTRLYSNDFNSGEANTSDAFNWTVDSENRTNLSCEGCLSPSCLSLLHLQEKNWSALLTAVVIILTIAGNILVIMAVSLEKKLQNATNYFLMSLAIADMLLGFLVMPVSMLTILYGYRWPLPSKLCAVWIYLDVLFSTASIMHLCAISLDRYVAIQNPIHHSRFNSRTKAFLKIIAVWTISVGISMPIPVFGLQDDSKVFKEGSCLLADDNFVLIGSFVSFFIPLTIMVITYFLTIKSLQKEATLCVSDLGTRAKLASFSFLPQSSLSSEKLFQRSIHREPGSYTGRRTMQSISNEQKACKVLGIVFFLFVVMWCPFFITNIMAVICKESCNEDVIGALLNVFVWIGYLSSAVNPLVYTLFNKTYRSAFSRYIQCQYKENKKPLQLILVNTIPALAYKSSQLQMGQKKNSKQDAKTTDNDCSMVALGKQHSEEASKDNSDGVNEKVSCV

[4] = biological target: T2, 5-hydroxytryptamine receptor 2B; experiment: Displacement of [3H]5-HT from human 5HT2B receptor expressed in HEK293 cells; format: cell-based
[5] = biological target: T4, 5-hydroxytryptamine receptor 2C (Homo sapiens, UniProt P28335); experiment: Displacement of [3H]mesulergine from human 5HT2C receptor expressed in HEK293 cells; format: cell-based
T4 sequence (P28335 whole entry): T1 sequence (whole entry)

[6] = biological target: T3, 5-hydroxytryptamine receptor 2A; experiment: Agonist activity at human 5HT2A receptor expressed in HEK293 cells by measuring intracellular calcium mobilization upto 10 uM; format: functional, cell-based
[7] = biological target: T1, 5-hydroxytryptamine receptor 2C (Homo sapiens); experiment: Agonist activity at human 5HT2C receptor expressed in HEK293 cells by measuring intracellular calcium mobilization upto 10 uM; format: functional, cell-based
[8] = Bioavailability in rat at 3 mg/kg, po; format: ADME, organism-based; conditions: in vivo
Summary of the method: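 Oral dosing was 3 mg free base/kg by gavage (5 mL/kg) to male rats (n = 3), from 0.6 mg free base/mL in 0.5% w/v Methocel with 5% DMSO. The iv reference arm was 1 mg free base/kg as a bolus (2 mL/kg) in 25% (v/v) aqueous PEG400 with 5% (v/v) DMSO, n = 3.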

[9] = Ratio of drug level in brain to plasma in rat; format: ADME; conditions: brain and plasma
Summary of the method: (§1)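 Male rats (n = 3) received a 1 mg free base/kg iv bolus (2 mL/kg) of a 0.5 mg free base/mL solution in 25% (v/v) aqueous PEG400 containing 5% (v/v) DMSO. Brain penetration was assessed at 1 h.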

[10] = Clearance in rat blood; format: ADME, organism-based; conditions: whole blood; summary of the method: as §1

pKb [1]	Activity [2]	Ki [3]	Ki [4]	Ki [5]	Activity [6]	Activity [7]	bioavailability [8]	Kp [9]	clearance [10]	Compound
7.5	inactive	251 nM	251 nM	15.8 nM	inactive	inactive				COc1ccc(N2Cc3c(c4ccc(F)cc4n3C)C2=O)cc1OCCN1CCC(C)CC1
8.7	inactive	> 794 nM	200 nM	1.58 nM	inactive	inactive				COc1ccc(N2Cc3sc4ccccc4c3C2=O)cc1OCCN1CCC(C)CC1
	inactive	251 nM	31.6 nM	2.51 nM	inactive	inactive				COc1ccc(N2Cc3c(c4cccc(F)c4n3C)C2=O)cc1OCCN1CCC(C)CC1
	inactive				inactive	inactive				COc1ccc(N2Cc3c(c4cccc(F)c4n3C)C2=O)cc1OCCN1CCCCC1
	inactive				inactive	inactive				COc1ccc(N2Cc3c(c4cc(Cl)c(Cl)cc4n3C)C2=O)cc1OCCN1CCC(C)CC1
	inactive	316 nM	158 nM	5.01 nM	inactive	inactive				COc1ccc(N2Cc3c(c4ccc(Cl)cc4n3C)C2=O)cc1OCCN1CCCCC1
8.6	inactive	126 nM	39.8 nM	3.16 nM	inactive	inactive	44%	1	23 mL/min/kg	COc1ccc(N2Cc3c(c4cc(Cl)ccc4n3C)C2=O)cc1OCCN1CCC(C)CC1
	inactive	> 10000 nM	> 10000 nM	12.6 nM	inactive	inactive				COc1ccc(N2Cc3c(c4ccc(F)cc4n3C)C2=O)cc1OCCN1CCCCC1
	inactive	1000 nM	794 nM	31.6 nM	inactive	inactive				COc1ccc2c(c1)c1c(n2C)CN(c2ccc(OC)c(OCCN3CCCCC3)c2)C1=O
	inactive	251 nM	200 nM	3.98 nM	inactive	inactive				COc1ccc(N2Cc3c(c4ccc(Cl)cc4n3C)C2=O)cc1OCCN1CCC(C)CC1
	inactive				inactive	inactive				COc1ccc(N2C(=O)c3c(n(C)c4ccccc34)C2C)cc1OCCN1CCCCC1 (configuration not stated)
8.6	inactive	158 nM	63.1 nM	2.51 nM	inactive	inactive				COc1ccc(N2Cc3c(c4cc(F)ccc4n3C)C2=O)cc1OCCN1CCC(C)CC1
	inactive				inactive	inactive				COc1ccc2c(c1)c1c(n2C)CN(c2ccc(OC)c(OCCN3CCC(C)CC3)c2)C1=O
	inactive	501 nM	200 nM	6.31 nM	inactive	inactive				COc1ccc(N2Cc3c(c4cc(Cl)c(Cl)cc4n3C)C2=O)cc1OCCN1CCCCC1
	inactive	398 nM	> 631 nM	3.16 nM	inactive	inactive				COc1ccc(N2Cc3sc4ccccc4c3C2=O)cc1OCCN1CCCCC1
	inactive				inactive	inactive				COc1ccc(N2Cc3cc4ccccc4cc3C2=O)cc1OCCN1CCCCC1
	inactive	158 nM	> 1000 nM	2.51 nM	inactive	inactive	21%		39 mL/min/kg	COc1ccc(N2Cc3c(c4cc(Cl)ccc4n3C)C2=O)cc1OCCN1CCCCC1
	inactive				inactive	inactive				COc1ccc(N2Cc3c(c4cc(F)ccc4n3C)C2=O)cc1OCCN1CCCCC1
	inactive	501 nM	200 nM	6.31 nM	inactive	inactive	15%		53 mL/min/kg	COc1ccc(N2Cc3c(c4ccccc4n3C)C2=O)cc1OCCN1CCCCC1.Cl
